Assay results as given in ChEMBL document CHEMBL2157921, “Identification of novel 3,5-diarylpyrazoline derivatives containing salicylamide moiety as potential anti-melanoma agents” (Bioorg Med Chem Lett, 2012).

How the values were obtained:
[1] = Inhibition of mouse full length GST-tagged BRAF V600E mutant using MEK1 as substrate incubated for 1 hr prior to substrate addition measured after 25 min by gel electrophoresis
Procedure, shortened: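 Kinase activity was read out as BRAF V600E-mediated phosphorylation of MEK. Results are given as IC50 values.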

[2] = Antiproliferative activity against human WM266.4 cells expressing BRAF V600E mutant after 24 hrs by MTT assay; format: functional; conditions: WM 266-4, 24 h
[3] = Antiproliferative activity against human WM1361 cells expressing wild type BRAF after 24 hrs by MTT assay; format: functional, cell-based; conditions: WM1361, 24 h
[4] = biological target: Serine/threonine-protein kinase B-raf (Homo sapiens, UniProt P15056, V600E); assay: Inhibition of BRAF V600E mutant in human WM266.4 cells assessed as inhibition of ERK1/2 phosphorylation by ELISA; format: cell-based
Chain of Serine/threonine-protein kinase B-raf (P15056 2-766 V600E limits assumed): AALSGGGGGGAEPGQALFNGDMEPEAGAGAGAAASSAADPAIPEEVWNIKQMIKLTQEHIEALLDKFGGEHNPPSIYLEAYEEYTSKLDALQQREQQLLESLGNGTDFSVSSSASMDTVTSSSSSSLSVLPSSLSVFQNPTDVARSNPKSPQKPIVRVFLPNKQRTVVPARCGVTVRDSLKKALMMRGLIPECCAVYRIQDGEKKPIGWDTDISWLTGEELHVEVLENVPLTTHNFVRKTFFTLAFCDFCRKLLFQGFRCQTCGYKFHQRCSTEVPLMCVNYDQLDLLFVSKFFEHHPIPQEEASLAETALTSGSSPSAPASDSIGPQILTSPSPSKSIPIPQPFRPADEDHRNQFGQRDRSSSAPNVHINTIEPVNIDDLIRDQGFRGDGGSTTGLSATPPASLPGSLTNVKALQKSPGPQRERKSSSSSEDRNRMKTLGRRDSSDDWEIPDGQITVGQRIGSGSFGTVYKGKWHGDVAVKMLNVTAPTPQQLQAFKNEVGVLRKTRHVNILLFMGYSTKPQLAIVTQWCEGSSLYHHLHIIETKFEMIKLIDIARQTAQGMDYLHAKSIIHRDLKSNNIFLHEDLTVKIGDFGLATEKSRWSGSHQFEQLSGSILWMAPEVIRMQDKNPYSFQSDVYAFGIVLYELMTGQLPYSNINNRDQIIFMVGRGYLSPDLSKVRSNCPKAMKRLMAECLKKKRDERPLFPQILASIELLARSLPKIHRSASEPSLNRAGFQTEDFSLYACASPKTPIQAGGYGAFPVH

[5] = biological target: Epidermal growth factor receptor (Homo sapiens, UniProt P00533); assay: Inhibition of EGFR
Chain of Epidermal growth factor receptor (P00533 whole entry): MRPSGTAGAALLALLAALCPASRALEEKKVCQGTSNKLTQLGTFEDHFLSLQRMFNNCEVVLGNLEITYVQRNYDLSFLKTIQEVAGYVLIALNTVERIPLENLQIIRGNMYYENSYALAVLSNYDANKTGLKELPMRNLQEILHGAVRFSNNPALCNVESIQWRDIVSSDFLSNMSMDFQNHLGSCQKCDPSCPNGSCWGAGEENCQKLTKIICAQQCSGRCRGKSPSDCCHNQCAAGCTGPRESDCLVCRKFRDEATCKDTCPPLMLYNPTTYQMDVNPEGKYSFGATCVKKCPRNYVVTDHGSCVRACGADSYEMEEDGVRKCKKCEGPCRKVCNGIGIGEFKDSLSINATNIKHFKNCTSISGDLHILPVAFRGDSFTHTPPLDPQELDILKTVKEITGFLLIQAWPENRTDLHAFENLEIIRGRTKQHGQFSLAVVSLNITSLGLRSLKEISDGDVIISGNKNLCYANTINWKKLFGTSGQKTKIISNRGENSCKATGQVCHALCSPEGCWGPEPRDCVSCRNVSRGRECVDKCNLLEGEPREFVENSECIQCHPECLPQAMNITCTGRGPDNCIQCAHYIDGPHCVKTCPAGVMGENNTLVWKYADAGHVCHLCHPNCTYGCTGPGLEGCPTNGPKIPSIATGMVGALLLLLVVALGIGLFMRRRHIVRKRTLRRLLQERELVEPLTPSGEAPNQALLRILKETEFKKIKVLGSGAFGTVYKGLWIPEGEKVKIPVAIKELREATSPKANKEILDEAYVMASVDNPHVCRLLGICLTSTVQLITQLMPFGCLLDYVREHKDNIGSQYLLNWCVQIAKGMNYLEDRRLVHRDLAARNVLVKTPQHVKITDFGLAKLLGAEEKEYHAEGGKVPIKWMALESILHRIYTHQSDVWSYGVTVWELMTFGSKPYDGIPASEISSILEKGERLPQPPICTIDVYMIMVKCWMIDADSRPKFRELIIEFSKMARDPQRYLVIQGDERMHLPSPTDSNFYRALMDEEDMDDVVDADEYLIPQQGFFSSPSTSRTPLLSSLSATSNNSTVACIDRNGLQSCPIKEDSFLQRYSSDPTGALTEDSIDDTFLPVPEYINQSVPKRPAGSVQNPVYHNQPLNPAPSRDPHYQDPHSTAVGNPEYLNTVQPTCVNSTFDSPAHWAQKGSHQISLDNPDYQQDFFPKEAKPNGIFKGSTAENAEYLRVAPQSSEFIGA

[6] = biological target: Receptor tyrosine-protein kinase erbB-2 (Homo sapiens, UniProt P04626); assay: Inhibition of HER2
Chain of Receptor tyrosine-protein kinase erbB-2 (P04626 whole entry): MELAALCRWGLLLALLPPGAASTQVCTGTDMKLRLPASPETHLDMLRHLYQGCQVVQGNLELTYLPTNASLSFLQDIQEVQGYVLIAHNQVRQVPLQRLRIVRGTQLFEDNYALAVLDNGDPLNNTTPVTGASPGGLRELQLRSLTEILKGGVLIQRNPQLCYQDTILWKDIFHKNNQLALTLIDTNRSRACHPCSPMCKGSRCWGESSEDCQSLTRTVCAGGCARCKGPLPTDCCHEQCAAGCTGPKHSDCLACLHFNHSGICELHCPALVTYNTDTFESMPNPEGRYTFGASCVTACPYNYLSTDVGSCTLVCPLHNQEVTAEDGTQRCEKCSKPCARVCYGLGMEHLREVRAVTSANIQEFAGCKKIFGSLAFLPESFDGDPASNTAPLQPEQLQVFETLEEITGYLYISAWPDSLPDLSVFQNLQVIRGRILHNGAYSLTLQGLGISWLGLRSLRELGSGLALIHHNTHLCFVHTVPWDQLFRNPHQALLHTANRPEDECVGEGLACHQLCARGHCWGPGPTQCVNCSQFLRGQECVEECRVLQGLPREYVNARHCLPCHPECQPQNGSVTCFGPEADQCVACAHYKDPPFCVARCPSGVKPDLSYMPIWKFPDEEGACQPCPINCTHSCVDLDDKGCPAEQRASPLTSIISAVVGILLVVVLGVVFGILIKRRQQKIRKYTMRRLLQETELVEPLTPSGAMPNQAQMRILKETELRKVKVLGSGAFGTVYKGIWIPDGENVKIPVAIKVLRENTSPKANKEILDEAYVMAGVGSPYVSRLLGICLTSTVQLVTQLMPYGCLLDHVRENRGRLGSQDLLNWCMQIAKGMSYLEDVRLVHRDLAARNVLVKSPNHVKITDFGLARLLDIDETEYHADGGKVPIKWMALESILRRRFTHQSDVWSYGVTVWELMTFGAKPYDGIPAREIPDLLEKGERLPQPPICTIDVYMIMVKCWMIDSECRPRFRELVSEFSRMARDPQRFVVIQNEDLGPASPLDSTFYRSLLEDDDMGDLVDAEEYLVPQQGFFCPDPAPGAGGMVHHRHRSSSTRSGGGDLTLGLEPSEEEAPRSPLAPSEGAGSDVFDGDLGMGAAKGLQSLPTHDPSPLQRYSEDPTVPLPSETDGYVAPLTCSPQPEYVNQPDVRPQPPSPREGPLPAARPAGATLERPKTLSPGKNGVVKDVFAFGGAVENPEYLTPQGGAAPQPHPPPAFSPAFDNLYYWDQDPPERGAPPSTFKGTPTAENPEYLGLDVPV

[7] = Inhibition of bovine FAK isolated from brain after 20 mins by turbidimetric analysis; parameters: species or system Bos taurus
Aurora kinase A = biological target: T1, Aurora kinase A (Homo sapiens, UniProt O14965); assay: Inhibition of human recombinant Aurora A kinase using PLK as substrate incubated for 15 mins prior to substrate addition measured after 60 mins by immunofluorescence method
T1 sequence (O14965 whole entry): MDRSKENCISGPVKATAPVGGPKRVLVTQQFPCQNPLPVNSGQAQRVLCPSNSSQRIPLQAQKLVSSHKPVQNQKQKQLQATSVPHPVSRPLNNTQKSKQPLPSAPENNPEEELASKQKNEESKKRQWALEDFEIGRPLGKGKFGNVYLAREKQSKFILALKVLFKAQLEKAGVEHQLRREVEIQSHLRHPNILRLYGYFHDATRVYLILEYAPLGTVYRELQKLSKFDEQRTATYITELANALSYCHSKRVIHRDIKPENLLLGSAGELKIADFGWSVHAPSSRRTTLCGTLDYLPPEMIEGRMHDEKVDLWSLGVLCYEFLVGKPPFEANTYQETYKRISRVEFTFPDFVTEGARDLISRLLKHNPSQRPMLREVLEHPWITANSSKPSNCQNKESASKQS

[8] = biological target: Vascular endothelial growth factor receptor 2 (Homo sapiens, UniProt P35968); assay: Inhibition of VEGFR2 using gastrin as substrate after 60 mins by immunofluorescence method
Chain of Vascular endothelial growth factor receptor 2 (P35968 whole entry): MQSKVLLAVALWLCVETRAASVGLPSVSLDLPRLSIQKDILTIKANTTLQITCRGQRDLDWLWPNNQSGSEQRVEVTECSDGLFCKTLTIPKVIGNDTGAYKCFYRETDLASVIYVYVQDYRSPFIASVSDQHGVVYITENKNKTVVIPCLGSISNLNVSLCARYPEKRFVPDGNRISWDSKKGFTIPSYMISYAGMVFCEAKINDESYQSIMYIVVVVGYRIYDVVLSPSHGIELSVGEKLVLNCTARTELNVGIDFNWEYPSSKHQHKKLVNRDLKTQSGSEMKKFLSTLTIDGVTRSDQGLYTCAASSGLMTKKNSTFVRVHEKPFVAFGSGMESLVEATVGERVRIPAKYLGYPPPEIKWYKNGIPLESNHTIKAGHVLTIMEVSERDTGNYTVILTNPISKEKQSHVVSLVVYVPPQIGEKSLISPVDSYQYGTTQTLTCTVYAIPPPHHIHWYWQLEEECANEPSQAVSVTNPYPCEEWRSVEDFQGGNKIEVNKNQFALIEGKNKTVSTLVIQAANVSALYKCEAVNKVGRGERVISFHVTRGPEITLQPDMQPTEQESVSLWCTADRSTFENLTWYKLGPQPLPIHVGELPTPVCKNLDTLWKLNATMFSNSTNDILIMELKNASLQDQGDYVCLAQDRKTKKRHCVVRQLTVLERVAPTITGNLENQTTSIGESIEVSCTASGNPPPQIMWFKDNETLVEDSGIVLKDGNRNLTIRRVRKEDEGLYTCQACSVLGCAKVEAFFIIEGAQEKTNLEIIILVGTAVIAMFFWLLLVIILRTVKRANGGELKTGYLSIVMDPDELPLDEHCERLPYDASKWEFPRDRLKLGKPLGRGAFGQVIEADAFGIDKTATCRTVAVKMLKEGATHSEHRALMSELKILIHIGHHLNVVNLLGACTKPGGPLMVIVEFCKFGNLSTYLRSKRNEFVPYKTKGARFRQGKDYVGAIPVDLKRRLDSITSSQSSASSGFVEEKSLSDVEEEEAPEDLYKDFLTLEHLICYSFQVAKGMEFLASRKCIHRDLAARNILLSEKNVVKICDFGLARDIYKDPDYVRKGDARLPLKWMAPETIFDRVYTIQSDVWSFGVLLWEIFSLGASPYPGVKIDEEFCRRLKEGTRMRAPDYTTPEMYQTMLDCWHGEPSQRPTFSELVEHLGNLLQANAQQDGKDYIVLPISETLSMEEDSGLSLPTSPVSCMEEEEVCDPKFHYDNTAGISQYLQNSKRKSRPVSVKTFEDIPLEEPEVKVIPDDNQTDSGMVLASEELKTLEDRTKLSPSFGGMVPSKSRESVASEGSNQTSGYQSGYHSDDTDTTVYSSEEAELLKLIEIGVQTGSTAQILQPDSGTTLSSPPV

SMILES	IC50 [1] [µM]	GI50 [2] [µM]	further results
COc1ccc(C2=NN(C(=O)c3ccc(Cl)cc3O)C(c3ccc(Br)cc3)C2)cc1 (centres undefined)	1.38	2.89	–
CNC(=O)c1cc(Oc2ccc(NC(=O)Nc3ccc(Cl)c(C(F)(F)F)c3)cc2)ccn1 [SORAFENIB]	0.06	8.1	–
COc1ccc(C2=NN(C(=O)c3cc(Br)ccc3O)C(c3ccc(Cl)cc3)C2)cc1 (centres undefined)	1.21	2.39	–
COc1ccc(C2=NN(C(=O)c3cc(I)ccc3O)C(c3ccc(Cl)cc3)C2)cc1 (centres undefined)	1.3	3.27	–
COc1ccc(C2=NN(C(=O)c3cc(Cl)ccc3O)C(c3ccc(OCc4ccccc4)cc3)C2)cc1 (centres undefined)	5.69	12.9	–
COc1ccc(C2=NN(C(=O)c3cc(Br)ccc3O)C(c3ccc(OCc4ccccc4)cc3)C2)cc1 (centres undefined)	7.22	12.9	–
COc1ccc(C2=NN(C(=O)c3cc(I)ccc3O)C(c3ccc(Br)cc3)C2)cc1 (centres undefined)	4.1	7.35	–
COc1ccc(C2=NN(C(=O)c3cc(I)ccc3O)C(c3ccc(OCc4ccccc4)cc3)C2)cc1 (centres undefined)	5.9	13	–
COc1ccc(C2=NN(C(=O)c3cc(OC)ccc3O)C(c3ccc(OCc4ccccc4)cc3)C2)cc1 (centres undefined)	10.3	13.9	–
COc1ccc(C2=NN(C(=O)c3ccc(Cl)cc3O)C(c3ccc(OCc4ccccc4)cc3)C2)cc1 (centres undefined)	5.01	7.89	–
COc1ccc(C2=NN(C(=O)c3cc(Br)ccc3O)C(c3ccc(Br)cc3)C2)cc1 (centres undefined)	3.69	7.4	–
COc1ccc(C2=NN(C(=O)c3cc(OC)ccc3O)C(c3ccc(Br)cc3)C2)cc1 (centres undefined)	6.94	12.9	–
COc1ccc(C2=NN(C(=O)c3ccc(Cl)cc3O)C(c3ccc(Cl)cc3)C2)cc1 (centres undefined)	0.16	0.24	GI50 [3]: 12.1 µM; IC50 [4]: 0.81 µM; IC50 [5]: 10.5 µM; IC50 [6]: > 25 µM; IC50 [7]: > 25 µM; IC50 (Aurora kinase A): > 25 µM; IC50 [8]: > 25 µM

Continued, in another order:

IC50 [1] [µM]	SMILES	GI50 [2] [µM]	further results
3.72	COc1ccc(C2=NN(C(=O)c3cc(OC)ccc3O)C(c3ccc(Cl)cc3)C2)cc1 (centres undefined)	5.04	–
13.3	COc1ccc(C2=NN(C(=O)c3cc(I)ccc3O)C(c3ccc(OC)cc3)C2)cc1 (centres undefined)	15.6	–
2.51	COc1ccc(C2=NN(C(=O)c3cc(Cl)ccc3O)C(c3ccc(Br)cc3)C2)cc1 (centres undefined)	3.48	–
0.57	COc1ccc(C2=NN(C(=O)c3cc(Cl)ccc3O)C(c3ccc(Cl)cc3)C2)cc1 (centres undefined)	1.52	–
7.04	COc1ccc(C2=NN(C(=O)c3ccc(Cl)cc3O)C(c3ccc(OC)cc3)C2)cc1 (centres undefined)	13.3	–
4.92	COc1ccc(C2=NN(C(=O)c3cc(Br)ccc3O)C(c3ccc(OC)cc3)C2)cc1 (centres undefined)	18.4	–
8.38	COc1ccc(C2=NN(C(=O)c3cc(OC)ccc3O)C(c3ccc(OC)cc3)C2)cc1 (centres undefined)	> 20	–
9.3	COc1ccc(C2=NN(C(=O)c3cc(Cl)ccc3O)C(c3ccc(OC)cc3)C2)cc1 (centres undefined)	12.6	–
